Laboratory results reported in ChEMBL document CHEMBL1134050, “Phenyl benzenesulfonamides are novel and selective 5-HT6 antagonists: identification of N-(2,5-dibromo-3-fluorophenyl)-4-methoxy-3-piperazin-1-ylbenzenesulfonamide (SB-357134)” (Bioorg Med Chem Lett, 2001).

Key:
[1] = Bioavailability in rat (dose 10 mg/kg in 10% Encapsin and 2% DMSO p.o.); conditions: in vivo, po
[2] = biological target: T1, Alpha-1B adrenergic receptor (Homo sapiens, UniProt P35368); assay: Compound was evaluated for binding affinity against Alpha-1B adrenergic receptor
T1 sequence (P35368 whole entry): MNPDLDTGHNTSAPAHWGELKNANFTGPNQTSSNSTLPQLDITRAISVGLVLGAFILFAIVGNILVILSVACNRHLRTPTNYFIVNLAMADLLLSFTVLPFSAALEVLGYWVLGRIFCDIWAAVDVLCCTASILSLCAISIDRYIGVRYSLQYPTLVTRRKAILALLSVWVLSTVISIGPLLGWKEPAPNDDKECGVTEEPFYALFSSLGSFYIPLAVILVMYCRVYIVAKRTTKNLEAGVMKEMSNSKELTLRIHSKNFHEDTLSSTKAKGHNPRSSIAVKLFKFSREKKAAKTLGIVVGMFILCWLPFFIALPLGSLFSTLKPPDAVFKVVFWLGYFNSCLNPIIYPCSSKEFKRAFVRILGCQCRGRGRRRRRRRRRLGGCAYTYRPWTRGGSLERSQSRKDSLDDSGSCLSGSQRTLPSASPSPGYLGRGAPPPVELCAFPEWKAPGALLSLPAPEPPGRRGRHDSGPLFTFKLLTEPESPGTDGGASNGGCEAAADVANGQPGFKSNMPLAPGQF

[3] = Plasma Clearance measured at steady-state following iv infusion at 0.6 mg/kg/h in rats; type: ADME, organism-based; design: route intravenous; conditions: rat, 0.6 mg/kg/h infusion
[4] = biological target: T2, 5-hydroxytryptamine receptor 1F (Homo sapiens, UniProt P30939); assay: Compound was evaluated for binding affinity against human cloned 5-hydroxytryptamine 1F receptor in CHO cells using [3H]-5-HT as the radioligand; type: cell-based
T2 sequence (P30939 whole entry): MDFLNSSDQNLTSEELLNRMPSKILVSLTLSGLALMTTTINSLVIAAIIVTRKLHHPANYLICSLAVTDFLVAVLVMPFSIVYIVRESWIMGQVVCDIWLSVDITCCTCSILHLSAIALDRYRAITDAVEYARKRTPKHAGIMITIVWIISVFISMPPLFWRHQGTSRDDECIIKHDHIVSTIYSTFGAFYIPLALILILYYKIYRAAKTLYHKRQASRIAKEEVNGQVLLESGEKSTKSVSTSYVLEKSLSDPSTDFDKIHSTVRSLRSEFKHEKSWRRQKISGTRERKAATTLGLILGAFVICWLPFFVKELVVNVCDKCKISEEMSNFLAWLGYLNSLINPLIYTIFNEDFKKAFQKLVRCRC

[5] = biological target: D(3) dopamine receptor (Homo sapiens, UniProt P35462); assay: Compound was evaluated for binding affinity against Dopamine receptor D3 in CHO cells using [125I]iodosulpiride as the radioligand; type: cell-based
D(3) dopamine receptor, sequence (P35462 whole entry): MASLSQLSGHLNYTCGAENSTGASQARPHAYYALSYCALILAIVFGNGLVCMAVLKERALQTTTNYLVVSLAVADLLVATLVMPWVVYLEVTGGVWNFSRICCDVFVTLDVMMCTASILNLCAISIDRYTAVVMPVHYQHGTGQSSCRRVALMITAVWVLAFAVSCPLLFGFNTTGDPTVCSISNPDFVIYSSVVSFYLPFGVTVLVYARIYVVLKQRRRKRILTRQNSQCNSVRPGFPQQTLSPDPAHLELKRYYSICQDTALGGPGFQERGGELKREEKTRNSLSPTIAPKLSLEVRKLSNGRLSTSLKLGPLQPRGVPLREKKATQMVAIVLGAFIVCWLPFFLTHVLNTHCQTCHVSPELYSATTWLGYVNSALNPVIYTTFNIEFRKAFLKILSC
Procedure, shortened: (§1)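 Radioligand binding to human cloned receptors: 5-HT1A in HEK 293 cells with [3H]-8-OH-DPAT; 5-HT1B and 5-HT1E in CHO cells with [3H]-5-HT; 5-HT2B in HEK 293 cells with [3H]-5-HT; D2 and D3 in CHO cells with [125I]-iodosulpride. Values are the mean of at least two determinations, each within 0.2 log unit of the mean.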

[6] = biological target: T3, 5-hydroxytryptamine receptor 1A (Homo sapiens, UniProt P08908); assay: Compound was evaluated for binding affinity against human cloned 5-hydroxytryptamine 1A receptor in HEK 293 cells using [3H]8-OH-DPAT as the radioligand; type: cell-based, HEK293
T3 sequence (P08908 whole entry): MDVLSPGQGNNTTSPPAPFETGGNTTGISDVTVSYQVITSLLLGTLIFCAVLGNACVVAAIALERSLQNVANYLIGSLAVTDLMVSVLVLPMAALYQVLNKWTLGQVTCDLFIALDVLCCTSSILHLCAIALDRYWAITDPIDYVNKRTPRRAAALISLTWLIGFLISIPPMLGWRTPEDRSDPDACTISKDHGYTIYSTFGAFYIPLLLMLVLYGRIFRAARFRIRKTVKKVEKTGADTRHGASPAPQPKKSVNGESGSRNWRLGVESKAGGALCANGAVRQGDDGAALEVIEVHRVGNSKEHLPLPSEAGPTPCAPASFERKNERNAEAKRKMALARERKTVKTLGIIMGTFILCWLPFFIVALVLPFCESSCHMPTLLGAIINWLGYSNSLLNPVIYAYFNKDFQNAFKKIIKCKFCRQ
Procedure, shortened: as §1

[7] = biological target: D(2) dopamine receptor (Homo sapiens, UniProt P14416); assay: Compound was evaluated for binding affinity against Dopamine receptor D2 in CHO cells using [125I]iodosulpiride as the radioligand; type: cell-based
D(2) dopamine receptor, sequence (P14416 whole entry): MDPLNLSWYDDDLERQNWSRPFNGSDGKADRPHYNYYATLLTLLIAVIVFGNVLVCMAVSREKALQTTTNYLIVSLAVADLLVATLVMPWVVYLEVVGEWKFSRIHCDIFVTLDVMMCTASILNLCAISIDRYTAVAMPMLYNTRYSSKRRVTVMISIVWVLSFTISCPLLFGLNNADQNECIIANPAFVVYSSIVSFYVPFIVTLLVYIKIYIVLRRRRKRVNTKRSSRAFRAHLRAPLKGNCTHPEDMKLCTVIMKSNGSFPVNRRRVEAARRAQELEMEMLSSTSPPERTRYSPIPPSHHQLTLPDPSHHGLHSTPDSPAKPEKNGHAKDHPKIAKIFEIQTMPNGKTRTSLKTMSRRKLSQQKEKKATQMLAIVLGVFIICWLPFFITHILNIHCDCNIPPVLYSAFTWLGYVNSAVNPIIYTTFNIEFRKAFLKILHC
Procedure, shortened: as §1

[8] = biological target: T4, 5-hydroxytryptamine receptor 2C (Homo sapiens, UniProt P28335); assay: Compound was evaluated for binding affinity against human cloned 5-hydroxytryptamine 2C receptor in HEK 293 cells using [3H]mesulergine as the radioligand; type: cell-based, HEK293
T4 sequence (P28335 whole entry): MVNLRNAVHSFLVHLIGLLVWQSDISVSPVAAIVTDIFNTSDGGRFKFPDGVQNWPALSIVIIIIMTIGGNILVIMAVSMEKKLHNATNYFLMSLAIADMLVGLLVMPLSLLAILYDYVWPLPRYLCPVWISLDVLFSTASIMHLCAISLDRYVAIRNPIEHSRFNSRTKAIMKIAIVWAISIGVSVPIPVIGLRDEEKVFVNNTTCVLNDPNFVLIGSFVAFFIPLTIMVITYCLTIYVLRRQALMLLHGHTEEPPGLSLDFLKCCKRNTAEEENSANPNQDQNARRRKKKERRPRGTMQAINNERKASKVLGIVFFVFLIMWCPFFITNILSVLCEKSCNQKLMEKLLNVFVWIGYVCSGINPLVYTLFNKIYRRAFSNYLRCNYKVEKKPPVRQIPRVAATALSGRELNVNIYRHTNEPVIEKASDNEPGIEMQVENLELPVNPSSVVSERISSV

[9] = biological target: 5-hydroxytryptamine receptor 1B (Homo sapiens, UniProt P28222); assay: Compound was evaluated for binding affinity against human cloned 5-hydroxytryptamine 1B receptor in CHO cells using [3H]5-HT as the radioligand; type: cell-based
5-hydroxytryptamine receptor 1B, sequence (P28222 whole entry): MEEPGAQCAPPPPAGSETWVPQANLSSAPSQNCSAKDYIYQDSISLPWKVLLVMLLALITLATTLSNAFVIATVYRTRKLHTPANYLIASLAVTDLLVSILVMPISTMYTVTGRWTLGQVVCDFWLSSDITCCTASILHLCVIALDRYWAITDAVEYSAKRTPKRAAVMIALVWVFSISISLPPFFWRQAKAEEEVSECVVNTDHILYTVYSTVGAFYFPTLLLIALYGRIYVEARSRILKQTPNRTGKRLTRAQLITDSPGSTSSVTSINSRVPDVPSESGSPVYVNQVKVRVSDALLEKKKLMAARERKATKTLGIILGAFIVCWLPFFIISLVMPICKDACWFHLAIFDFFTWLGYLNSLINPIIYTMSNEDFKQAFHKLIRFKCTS
Procedure, shortened: as §1

[10] = biological target: 5-hydroxytryptamine receptor 7 (Homo sapiens, UniProt P34969); assay: Displacement of [3H]-5-CT from human 5-hydroxytryptamine 7 receptor expressed in HEK-293 cells; type: cell-based, HEK293
5-hydroxytryptamine receptor 7, sequence (P34969 whole entry): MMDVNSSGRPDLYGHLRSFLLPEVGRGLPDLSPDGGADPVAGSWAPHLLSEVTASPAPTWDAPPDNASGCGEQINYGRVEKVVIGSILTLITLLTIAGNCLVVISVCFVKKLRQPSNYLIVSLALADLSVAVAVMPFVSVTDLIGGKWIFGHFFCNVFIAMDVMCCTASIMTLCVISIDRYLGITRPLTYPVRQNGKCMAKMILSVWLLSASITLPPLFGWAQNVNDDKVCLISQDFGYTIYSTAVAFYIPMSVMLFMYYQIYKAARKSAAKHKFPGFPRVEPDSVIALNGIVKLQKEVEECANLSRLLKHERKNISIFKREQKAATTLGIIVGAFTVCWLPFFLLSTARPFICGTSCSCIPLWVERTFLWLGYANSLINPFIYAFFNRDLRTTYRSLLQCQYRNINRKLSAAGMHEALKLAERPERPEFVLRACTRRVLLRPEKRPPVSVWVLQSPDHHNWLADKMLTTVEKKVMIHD

[11] = biological target: 5-hydroxytryptamine receptor 2B (Homo sapiens, UniProt P41595); assay: Compound was evaluated for binding affinity against human cloned 5-HT2B receptor in HEK 293 cells using [3H]5-HT as the radioligand; type: cell-based, HEK293
5-hydroxytryptamine receptor 2B, sequence (P41595 whole entry): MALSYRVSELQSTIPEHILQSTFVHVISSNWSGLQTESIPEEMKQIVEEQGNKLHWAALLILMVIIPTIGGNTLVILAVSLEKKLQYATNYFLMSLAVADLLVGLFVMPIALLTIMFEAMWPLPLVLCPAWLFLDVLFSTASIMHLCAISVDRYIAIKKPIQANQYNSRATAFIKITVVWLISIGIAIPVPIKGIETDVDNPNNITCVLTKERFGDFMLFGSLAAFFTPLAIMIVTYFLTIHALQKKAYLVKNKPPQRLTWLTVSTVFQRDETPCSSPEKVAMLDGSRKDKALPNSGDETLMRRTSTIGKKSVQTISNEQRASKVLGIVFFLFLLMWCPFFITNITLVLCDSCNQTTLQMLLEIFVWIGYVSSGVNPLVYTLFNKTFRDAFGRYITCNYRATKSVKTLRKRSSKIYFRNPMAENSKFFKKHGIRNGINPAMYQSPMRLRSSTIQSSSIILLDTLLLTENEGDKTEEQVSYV
Procedure, shortened: as §1

[12] = biological target: 5-hydroxytryptamine receptor 2A (Homo sapiens, UniProt P28223); assay: Compound was evaluated for binding affinity against human cloned 5-hydroxytryptamine 2A receptor in HEK 293 cells using [3H]ketanserin as the radioligand; type: cell-based, HEK293
5-hydroxytryptamine receptor 2A, sequence (P28223 whole entry): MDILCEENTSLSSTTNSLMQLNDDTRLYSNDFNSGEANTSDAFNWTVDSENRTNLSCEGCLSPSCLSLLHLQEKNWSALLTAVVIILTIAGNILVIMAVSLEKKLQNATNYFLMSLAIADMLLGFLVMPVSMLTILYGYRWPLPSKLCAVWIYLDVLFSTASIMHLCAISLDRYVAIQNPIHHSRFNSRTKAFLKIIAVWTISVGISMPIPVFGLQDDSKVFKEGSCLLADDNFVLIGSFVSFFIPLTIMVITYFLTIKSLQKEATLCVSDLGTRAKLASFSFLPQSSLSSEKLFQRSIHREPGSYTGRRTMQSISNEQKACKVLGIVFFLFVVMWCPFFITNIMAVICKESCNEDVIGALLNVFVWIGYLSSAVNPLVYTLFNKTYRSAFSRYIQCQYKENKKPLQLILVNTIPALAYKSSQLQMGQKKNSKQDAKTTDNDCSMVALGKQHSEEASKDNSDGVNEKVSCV

[13] = biological target: 5-hydroxytryptamine receptor 4 (Homo sapiens, UniProt Q13639); assay: Compound was evaluated for the binding affinity against human cloned 5-hydroxytryptamine 4 receptor in HeLa cells using [3H]-LSD as the radioligand; type: cell-based
5-hydroxytryptamine receptor 4, sequence (Q13639 whole entry): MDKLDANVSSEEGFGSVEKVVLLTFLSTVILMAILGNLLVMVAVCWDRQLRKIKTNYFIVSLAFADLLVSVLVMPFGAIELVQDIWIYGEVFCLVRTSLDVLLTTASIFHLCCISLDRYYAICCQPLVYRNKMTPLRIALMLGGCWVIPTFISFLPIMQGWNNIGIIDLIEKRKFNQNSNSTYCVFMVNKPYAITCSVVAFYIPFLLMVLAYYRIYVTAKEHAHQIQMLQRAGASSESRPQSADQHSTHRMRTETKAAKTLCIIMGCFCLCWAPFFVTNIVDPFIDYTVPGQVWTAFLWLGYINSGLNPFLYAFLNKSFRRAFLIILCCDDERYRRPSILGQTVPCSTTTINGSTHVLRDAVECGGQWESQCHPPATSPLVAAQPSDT

[14] = biological target: 5-hydroxytryptamine receptor 1E (Homo sapiens, UniProt P28566); assay: Compound was evaluated for binding affinity against human cloned 5-hydroxytryptamine 1E receptor in CHO cells using [3H]5-HT as the radioligand; type: cell-based
5-hydroxytryptamine receptor 1E, sequence (P28566 whole entry): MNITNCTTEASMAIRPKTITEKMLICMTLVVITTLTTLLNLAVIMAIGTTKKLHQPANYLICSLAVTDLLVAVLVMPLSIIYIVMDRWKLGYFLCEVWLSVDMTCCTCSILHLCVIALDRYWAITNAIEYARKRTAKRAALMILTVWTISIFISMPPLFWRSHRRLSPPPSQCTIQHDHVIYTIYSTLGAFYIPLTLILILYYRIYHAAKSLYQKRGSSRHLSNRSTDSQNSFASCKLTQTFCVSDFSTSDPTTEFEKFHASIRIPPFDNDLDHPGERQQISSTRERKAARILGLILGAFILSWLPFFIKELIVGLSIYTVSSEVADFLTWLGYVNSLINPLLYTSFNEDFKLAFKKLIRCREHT
Procedure, shortened: as §1

[15] = biological target: 5-hydroxytryptamine receptor 1D (Homo sapiens, UniProt P28221); assay: Compound was evaluated for binding affinity against human cloned 5-hydroxytryptamine 1D receptor in CHO cells using [3H]5-HT as the radioligand; type: cell-based
5-hydroxytryptamine receptor 1D, sequence (P28221 whole entry): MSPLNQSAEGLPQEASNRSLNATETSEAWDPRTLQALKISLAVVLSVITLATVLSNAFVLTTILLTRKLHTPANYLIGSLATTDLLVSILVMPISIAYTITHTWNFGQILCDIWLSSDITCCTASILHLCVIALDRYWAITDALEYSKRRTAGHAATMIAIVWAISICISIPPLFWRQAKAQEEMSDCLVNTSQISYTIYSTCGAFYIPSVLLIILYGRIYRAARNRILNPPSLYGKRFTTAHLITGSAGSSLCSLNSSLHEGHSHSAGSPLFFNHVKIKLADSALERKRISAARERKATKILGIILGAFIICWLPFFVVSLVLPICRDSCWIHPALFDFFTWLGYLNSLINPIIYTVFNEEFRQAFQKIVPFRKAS

[16] = species on record: Rattus norvegicus; assay: Blood: Brain distribution ratio is determined in rat; type: ADME, organism-based
Procedure, shortened: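 Rats received iv infusion for 8 h, and the brain:blood ratio was taken at steady state.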

[17] = biological target: 5-hydroxytryptamine receptor 6 (Homo sapiens, UniProt P50406); assay: Binding affinity against human 5-hydroxytryptamine 6 receptor
5-hydroxytryptamine receptor 6, sequence (P50406 whole entry): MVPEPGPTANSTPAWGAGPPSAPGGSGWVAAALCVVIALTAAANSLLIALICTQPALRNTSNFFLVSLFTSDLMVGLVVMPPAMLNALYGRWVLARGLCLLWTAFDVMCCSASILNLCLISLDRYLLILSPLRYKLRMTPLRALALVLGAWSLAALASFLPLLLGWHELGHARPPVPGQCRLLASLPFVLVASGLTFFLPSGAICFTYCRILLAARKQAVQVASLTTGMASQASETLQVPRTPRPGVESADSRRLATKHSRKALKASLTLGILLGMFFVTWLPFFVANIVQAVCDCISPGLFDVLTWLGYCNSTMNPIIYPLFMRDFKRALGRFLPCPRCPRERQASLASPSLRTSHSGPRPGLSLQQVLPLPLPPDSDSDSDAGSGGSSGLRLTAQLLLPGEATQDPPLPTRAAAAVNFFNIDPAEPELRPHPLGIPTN

[18] = system: Rattus norvegicus; assay: Pharmacokinetic property( plasma concentration) was determined upon 10 mg/kg in 1% methylcellulose peroral administration in rats; type: ADME, organism-based; design: dose 10 mg/kg, route oral; conditions: in vivo, po
[19] = Bioavailability was determined upon 10 mg/kg in 1% methylcellulose peroral administration in rats; type: ADME, organism-based; conditions: rat, in vivo, po
Procedure, shortened: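 Rats were given 10 mg/kg orally as a suspension in 1% methylcellulose (v/v) aq (n=3). Blood drug levels were determined by LC/MS/MS, and AUC/dose and bioavailability were derived from them.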

## COc1ccc(S(=O)(=O)Nc2cc(Br)cc(F)c2Br)cc1N1CCNCC1
[1]
  bioavailability: 65%
[2]
  Ki: > 7.94 µM
[3]
  clearance: 14 mL/min/kg
[4]
  Ki: > 10 µM
[5]
  Ki: > 5.01 µM
[6]
  Ki: > 6.31 µM
[7]
  Ki: > 5.01 µM
[8]
  Ki: > 5.01 µM
[9]
  Ki: > 3.98 µM
[10]
  Ki: > 10 µM
[11]
  Ki: > 3.98 µM
[12]
  Ki: > 7.94 µM
[13]
  Ki: > 5.01 µM
[14]
  Ki: > 10 µM
[15]
  Ki: > 3.98 µM

## COc1ccc(S(=O)(=O)Nc2cc(Cl)cc(Cl)c2)cc1N1CCNCC1
[3]
  clearance: 4 mL/min/kg
[16]
  Distribution ratio: 0.02
[17]
  Ki: 0.000631 µM
[18]
  AUC: 450 uM min uM-1
[19]
  bioavailability: 51%
